In data set [1] the test system is Liver microsome. The experiment in a line: Drug metabolism in rat liver microsomes assessed as cyclobutane ring oxidation after 1 hr by HPLC analysis. The data set is classed as ADME. A digest of the protocol: (§1)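 Compound incubated in rat liver microsomes for 1 h at 37 °C. Metabolite distribution analysed by HPLC; metabolite structures assigned by 1H NMR.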
In data set [2] the test system is Liver microsome. Description: Drug metabolism in rat liver microsomes assessed as aromatic ring oxidation after 1 hr by HPLC analysis. The data set is classed as ADME. A digest of the protocol: as §1
Data set [3] deals with Liver microsome. Description: Drug metabolism in rat liver microsomes assessed as alcohol group oxidation after 1 hr by HPLC analysis. The data set is classed as ADME. In short, it runs like this: as §1
Background: Liver microsomes are vesicles of endoplasmic reticulum, rich in cytochrome P450 enzymes.

Data set [4] has as its target T1, Transient receptor potential cation channel subfamily V member 3 (Homo sapiens) (UniProt Q8NET8).
T1 sequence (whole entry): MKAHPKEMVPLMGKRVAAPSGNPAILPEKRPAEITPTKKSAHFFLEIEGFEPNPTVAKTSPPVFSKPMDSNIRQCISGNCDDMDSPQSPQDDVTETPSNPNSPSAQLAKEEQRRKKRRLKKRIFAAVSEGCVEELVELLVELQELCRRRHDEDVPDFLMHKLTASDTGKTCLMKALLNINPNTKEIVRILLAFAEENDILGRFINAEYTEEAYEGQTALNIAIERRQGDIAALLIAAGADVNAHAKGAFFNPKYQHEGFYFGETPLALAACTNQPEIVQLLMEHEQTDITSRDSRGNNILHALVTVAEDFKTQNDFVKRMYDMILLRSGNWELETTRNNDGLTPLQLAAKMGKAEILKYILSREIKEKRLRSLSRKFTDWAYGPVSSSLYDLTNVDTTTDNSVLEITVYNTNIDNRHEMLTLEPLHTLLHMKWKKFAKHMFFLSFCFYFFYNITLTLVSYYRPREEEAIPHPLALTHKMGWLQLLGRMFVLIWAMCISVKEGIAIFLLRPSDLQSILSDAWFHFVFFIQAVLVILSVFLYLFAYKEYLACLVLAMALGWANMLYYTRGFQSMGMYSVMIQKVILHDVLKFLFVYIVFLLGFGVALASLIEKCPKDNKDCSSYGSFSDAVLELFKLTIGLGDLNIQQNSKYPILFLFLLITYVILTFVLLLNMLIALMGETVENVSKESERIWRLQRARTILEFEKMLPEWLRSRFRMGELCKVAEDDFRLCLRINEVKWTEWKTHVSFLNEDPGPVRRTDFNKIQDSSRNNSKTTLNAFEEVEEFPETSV
Description: (§2) Antagonist activity at human TRPV3 expressed in recombinant HEK293 cells assessed as inhibition of 2-APB induced calcium flux by FLIPR analysis. The format is cell-based. In short, it runs like this:
(§3)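 HEK293 cells stably expressing human TRPV3 (I25V variant), plated the day before in DMEM + 10% FBS at 37 °C, 5% CO2. Calcium 4 dye loaded in Ca/Mg-free HEPES D-PBS pH 7.4 for 1–2 h at room temperature. Compound dilutions added with 3 min baseline, then 2-APB at 60 µM final; Ca2+ flux read 3 min on FLIPR. Kb from at least duplicates, averaged across independent runs.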

Data set [5] addresses T2, Transient receptor potential cation channel subfamily V member 3 (Homo sapiens, UniProt Q8NET8).
T2 sequence (Q8NET8 whole entry): T1 sequence (whole entry)
The data set is described as §2. The data set is classed as cell-based. A digest of the protocol: as §3

The subject of data set [6] is Liver microsome. The experiment in a line: Unbound intrinsic clearance in rat liver microsomes after 5 hrs by LC-MS/MS analysis. The data set is classed as ADME. A digest of the protocol:
(§4)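 Microsomal stability run in an automated high-throughput plate format. Intrinsic clearance corrected for nonspecific microsomal binding using measured unbound fraction (fu,mic), reported as unbound Clint in L/h/kg.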

In data set [7] the test system is Liver microsome. Description: Unbound intrinsic clearance in human liver microsomes after 5 hrs by LC-MS/MS analysis. The data set is classed as ADME. A digest of the protocol:
as §4

A short description of data set [8]: Fraction unbound in human plasma. The format is ADME, cell-free.

What is called Kb is the affinity of an antagonist, worked out from how it opposes an agonist. For orientation: IC50 means the concentration that inhibits the measured activity by half. What is called fraction unbound is the share of the substance not bound to proteins or other matrix. In the case of `O[C@H](c1ccccn1)C1(c2ccc(Cl)c(Cl)c2)CCC1`, the Drug metabolism result in the data set on Liver microsome [1], in the data set on Liver microsome [2] and in the data set with Liver microsome [3] was “metabolite_detected” each time. For the same compound, the Kb in data set [4] was determined as 80 nM. In data set [5], the IC50 is 160 nM. The CL free in the data set on Liver microsome [6] was found to be 2520 mL/min/kg; in the data set on Liver microsome [7] it was 683 mL/min/kg. In addition, in data set [8], the fraction unbound worked out at 0.007.

Source of the values: ChEMBL document CHEMBL3826935, “Synthesis and Pharmacology of (Pyridin-2-yl)methanol Derivatives as Novel and Selective Transient Receptor Potential Vanilloid 3 Antagonists” (J Med Chem, 2016).
